Measurements taken from ChEMBL document CHEMBL1157032, “Synthesis and antimicrobial activity of novel pyrazolo[3,4-d]pyrimidin derivatives” (2010).
Converted amounts (≈) assume the structure as drawn. The source made the active and inactive calls. No cut-off for these calls is given here.

Tests used:
Assay type in all cases: functional
Escherichia coli [1] = assay: Antimicrobial activity against Escherichia coli MTCC 1650 after 24 hrs; details: MTCC 1650, 24 h
Summary of the method: (§1)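 Agar well diffusion on Mueller Hinton agar seeded with 0.1 mL of a 10⁵ cfu/mL bacterial suspension in 0.85% sterile saline. 6 mm wells received 0.1 mL of each compound dilution in DMSO (1% DMSO; DMSO alone as control). Plates were incubated 24 h at 37 ± 0.5 °C. Read-out was zone of inhibition in mm. MIC was taken as the lowest concentration giving complete growth inhibition.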

Proteus vulgaris [2] = assay: Antimicrobial activity against Proteus vulgaris MTCC 1771 after 24 hrs; details: MTCC 1771, 24 h; summary of the method: as §1
Pseudomonas aeruginosa = assay: Antimicrobial activity against Pseudomonas aeruginosa MTCC 2488 after 24 hrs; details: MTCC 2488, 24 h; summary of the method: as §1
Klebsiella pneumoniae [3] = assay: Antimicrobial activity against Klebsiella pneumoniae NCIM 2957 after 24 hrs; details: NCIM 2957, 24 h; summary of the method: as §1
Staphylococcus aureus [4] = assay: Antimicrobial activity against Staphylococcus aureus MTCC 96 after 24 hrs; details: MTCC 96, 24 h; summary of the method: as §1
Bacillus subtilis [5] = assay: Antimicrobial activity against Bacillus subtilis MTCC 1789 after 24 hrs; details: MTCC 1789, 24 h; summary of the method: as §1
Serratia marcescens [6] = assay: Antimicrobial activity against Serratia marcescens MTCC 86 after 24 hrs; details: MTCC 86, 24 h; summary of the method: as §1
Priestia megaterium [7] = assay: Antimicrobial activity against Bacillus megaterium MTCC 1684 after 24 hrs; details: MTCC 1684, 24 h; summary of the method: as §1
Aspergillus niger [8] = assay: Antimicrobial activity against Aspergillus niger MTCC 1781 after 48 hrs; details: MTCC 1781, 48 h
Summary of the method: (§2)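 Fungal spore suspensions in sterile distilled water were adjusted to 10⁶ cfu/mL, and 0.1 mL was spread on Sabouraud dextrose agar. 6 mm wells were filled with 0.1 mL of compound dilution in DMSO (1% DMSO; DMSO-only control). Plates were incubated 48 h at 28 ± 0.2 °C, and inhibition zones were measured in mm. MIC was the lowest concentration completely inhibiting growth.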

Aspergillus flavus [9] = assay: Antimicrobial activity against Aspergillus flavus MTCC 2501 after 48 hrs; details: MTCC 2501, 48 h; summary of the method: as §2
Penicillium chrysogenum [10] = assay: Antimicrobial activity against Penicillium chrysogenum MTCC 1996 after 48 hrs; details: MTCC 1996, 48 h; summary of the method: as §2
Trichoderma viride [11] = assay: Antimicrobial activity against Trichoderma viride MTCC 167 after 48 hrs; details: MTCC 167, 48 h; summary of the method: as §2
Candida albicans [12] = assay: Antimicrobial activity against Candida albicans MTCC 227 after 48 hrs; details: MTCC 227, 48 h; summary of the method: as §2
Escherichia coli [13] = assay: Antimicrobial activity against Escherichia coli MTCC 1650 at MIC after 24 hrs by agar diffusion method; summary of the method: as §1
Proteus vulgaris [14] = assay: Antimicrobial activity against Proteus vulgaris MTCC 1771 at MIC after 24 hrs by agar diffusion method; summary of the method: as §1
Klebsiella pneumoniae [15] = assay: Antimicrobial activity against Klebsiella pneumoniae NCIM 2957 at MIC after 24 hrs by agar diffusion method; summary of the method: as §1
Staphylococcus aureus [16] = assay: Antimicrobial activity against Staphylococcus aureus MTCC 96 at MIC after 24 hrs by agar diffusion method; summary of the method: as §1
Bacillus subtilis [17] = assay: Antimicrobial activity against Bacillus subtilis MTCC 1789 at MIC after 24 hrs by agar diffusion method; summary of the method: as §1
Serratia marcescens [18] = assay: Antimicrobial activity against Serratia marcescens MTCC 86 at MIC after 24 hrs by agar diffusion method; summary of the method: as §1
Priestia megaterium [19] = assay: Antimicrobial activity against Bacillus megaterium MTCC 1684 at MIC after 24 hrs by agar diffusion method; summary of the method: as §1
Aspergillus niger [20] = assay: Antimicrobial activity against Aspergillus niger MTCC 1781 at MIC after 48 hrs by agar diffusion method; summary of the method: as §2
Aspergillus flavus [21] = assay: Antimicrobial activity against Aspergillus flavus MTCC 2501 at MIC after 48 hrs by agar diffusion method; summary of the method: as §2
Penicillium chrysogenum [22] = assay: Antimicrobial activity against Penicillium chrysogenum MTCC 1996 at MIC after 48 hrs by agar diffusion method; summary of the method: as §2
Trichoderma viride [23] = assay: Antimicrobial activity against Trichoderma viride MTCC 167 at MIC after 48 hrs by agar diffusion method; summary of the method: as §2
Candida albicans [24] = assay: Antimicrobial activity against Candida albicans MTCC 227 at MIC after 48 hrs by agar diffusion method; summary of the method: as §2

| Compound | MIC (Escherichia coli [1]) | MIC (Proteus vulgaris [2]) | MIC (Pseudomonas aeruginosa) | MIC (Klebsiella pneumoniae [3]) | MIC (Staphylococcus aureus [4]) | MIC (Bacillus subtilis [5]) | MIC (Serratia marcescens [6]) | MIC (Priestia megaterium [7]) | MIC (Aspergillus niger [8]) | MIC (Aspergillus flavus [9]) | MIC (Penicillium chrysogenum [10]) | MIC (Trichoderma viride [11]) | MIC (Candida albicans [12]) | inhibition zone (IZ) (Escherichia coli [13]) | inhibition zone (IZ) (Staphylococcus aureus [16]) | inhibition zone (IZ) (Bacillus subtilis [17]) | inhibition zone (IZ) (Serratia marcescens [18]) | inhibition zone (IZ) (Priestia megaterium [19]) | inhibition zone (IZ) (Aspergillus niger [20]) | inhibition zone (IZ) (Aspergillus flavus [21]) | further results |
| --- | --- | --- | --- | --- | --- | --- | --- | --- | --- | --- | --- | --- | --- | --- | --- | --- | --- | --- | --- | --- | --- |
| Nc1n[nH]c2nc3scc(-c4cc(Cl)ccc4O)n3c(=O)c12 | 50 µg/mL (≈ 150 µM) | 50 µg/mL (≈ 150 µM) | 50 µg/mL (≈ 150 µM) | 50 µg/mL (≈ 150 µM) | 50 µg/mL (≈ 150 µM) | 50 µg/mL (≈ 150 µM) | 50 µg/mL (≈ 150 µM) | 50 µg/mL (≈ 150 µM) | 250 µg/mL (≈ 749 µM) | 250 µg/mL (≈ 749 µM) | 250 µg/mL (≈ 749 µM) | 250 µg/mL (≈ 749 µM) | 250 µg/mL (≈ 749 µM) | inactive | 31 mm | 10 mm | 18 mm | 12 mm | 16 mm | 11 mm | inhibition zone (IZ) (Proteus vulgaris [14]): 9 mm; inhibition zone (IZ) (Klebsiella pneumoniae [15]): 13 mm; inhibition zone (IZ) (Penicillium chrysogenum [22]): 25 mm; inhibition zone (IZ) (Trichoderma viride [23]): 27 mm; inhibition zone (IZ) (Candida albicans [24]): 12 mm |
| Nc1n[nH]c2nc3scc(-c4cc(Cl)cc(I)c4O)n3c(=O)c12 | 50 µg/mL (≈ 109 µM) | 50 µg/mL (≈ 109 µM) | 50 µg/mL (≈ 109 µM) | 50 µg/mL (≈ 109 µM) | 50 µg/mL (≈ 109 µM) | 50 µg/mL (≈ 109 µM) | 50 µg/mL (≈ 109 µM) | 50 µg/mL (≈ 109 µM) | 250 µg/mL (≈ 544 µM) | 250 µg/mL (≈ 544 µM) | 250 µg/mL (≈ 544 µM) | 250 µg/mL (≈ 544 µM) | 250 µg/mL (≈ 544 µM) | inactive | 16 mm | 14 mm | inactive | inactive | inactive | inactive | inhibition zone (IZ) (Penicillium chrysogenum [22]): 14 mm; inhibition zone (IZ) (Trichoderma viride [23]): 21 mm; inhibition zone (IZ) (Candida albicans [24]): inactive |

More lines, main results first:

| MIC (Escherichia coli [1]) | MIC (Proteus vulgaris [2]) | MIC (Pseudomonas aeruginosa) | MIC (Klebsiella pneumoniae [3]) | MIC (Staphylococcus aureus [4]) | MIC (Bacillus subtilis [5]) | MIC (Serratia marcescens [6]) | MIC (Priestia megaterium [7]) | MIC (Aspergillus niger [8]) | MIC (Aspergillus flavus [9]) | MIC (Penicillium chrysogenum [10]) | MIC (Trichoderma viride [11]) | MIC (Candida albicans [12]) | Compound | inhibition zone (IZ) (Escherichia coli [13]) | inhibition zone (IZ) (Staphylococcus aureus [16]) | inhibition zone (IZ) (Bacillus subtilis [17]) | inhibition zone (IZ) (Serratia marcescens [18]) | inhibition zone (IZ) (Priestia megaterium [19]) | inhibition zone (IZ) (Aspergillus niger [20]) | inhibition zone (IZ) (Aspergillus flavus [21]) | further results |
| --- | --- | --- | --- | --- | --- | --- | --- | --- | --- | --- | --- | --- | --- | --- | --- | --- | --- | --- | --- | --- | --- |
| 50 µg/mL (≈ 121 µM) | 50 µg/mL (≈ 121 µM) | 50 µg/mL (≈ 121 µM) | 50 µg/mL (≈ 121 µM) | 50 µg/mL (≈ 121 µM) | 50 µg/mL (≈ 121 µM) | 50 µg/mL (≈ 121 µM) | 50 µg/mL (≈ 121 µM) | 250 µg/mL (≈ 606 µM) | 250 µg/mL (≈ 606 µM) | 250 µg/mL (≈ 606 µM) | 250 µg/mL (≈ 606 µM) | 250 µg/mL (≈ 606 µM) | Nc1n[nH]c2nc3scc(-c4cc(Cl)cc(Br)c4O)n3c(=O)c12 | 11 mm | 16 mm | inactive | 15 mm | inactive | inactive | 11 mm | inhibition zone (IZ) (Proteus vulgaris [14]): inactive; inhibition zone (IZ) (Klebsiella pneumoniae [15]): 9 mm; inhibition zone (IZ) (Penicillium chrysogenum [22]): 28 mm; inhibition zone (IZ) (Trichoderma viride [23]): 26 mm; inhibition zone (IZ) (Candida albicans [24]): 16 mm |
| 50 µg/mL (≈ 167 µM) | 50 µg/mL (≈ 167 µM) | 50 µg/mL (≈ 167 µM) | 50 µg/mL (≈ 167 µM) | 50 µg/mL (≈ 167 µM) | 50 µg/mL (≈ 167 µM) | 50 µg/mL (≈ 167 µM) | 50 µg/mL (≈ 167 µM) | 250 µg/mL (≈ 835 µM) | 250 µg/mL (≈ 835 µM) | 250 µg/mL (≈ 835 µM) | 250 µg/mL (≈ 835 µM) | 250 µg/mL (≈ 835 µM) | Nc1n[nH]c2nc3scc(-c4ccccc4O)n3c(=O)c12 | inactive | 12 mm | inactive | 16 mm | inactive | 10 mm | inactive | inhibition zone (IZ) (Klebsiella pneumoniae [15]): inactive; inhibition zone (IZ) (Penicillium chrysogenum [22]): inactive; inhibition zone (IZ) (Trichoderma viride [23]): 20 mm; inhibition zone (IZ) (Candida albicans [24]): 18 mm |
| 50 µg/mL (≈ 157 µM) | 50 µg/mL (≈ 157 µM) | 50 µg/mL (≈ 157 µM) | 50 µg/mL (≈ 157 µM) | 50 µg/mL (≈ 157 µM) | 50 µg/mL (≈ 157 µM) | 50 µg/mL (≈ 157 µM) | 50 µg/mL (≈ 157 µM) | 250 µg/mL (≈ 787 µM) | 250 µg/mL (≈ 787 µM) | 250 µg/mL (≈ 787 µM) | 250 µg/mL (≈ 787 µM) | 250 µg/mL (≈ 787 µM) | Nc1n[nH]c2nc3scc(-c4ccc(Cl)cc4)n3c(=O)c12 | inactive | inactive | 10 mm | 21 mm | inactive | 12 mm | 23 mm | inhibition zone (IZ) (Klebsiella pneumoniae [15]): 15 mm; inhibition zone (IZ) (Penicillium chrysogenum [22]): 26 mm; inhibition zone (IZ) (Trichoderma viride [23]): 20 mm; inhibition zone (IZ) (Candida albicans [24]): 13 mm |
